Measured values taken from ChEMBL document CHEMBL1122209, “Synthesis of N-[[(substituted-phenyl)carbonyl]amino]-1,2,3,6-tetrahydropyridines with analgesic and hyperglycemic activity” (J Med Chem, 1982).

Experiments:
[1] = test system: Rattus norvegicus; test: Percentage change in blood glucose concentration in male Wistar rats after 4 hr post treatment at a dose of 100 mg/Kg po.; format: functional
How it was run: (§1)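 Groups of four male Wistar rats (230-260 g), fasted overnight. Test agent was suspended in 1% tragacanth in distilled water and given orally. Tail capillary blood was drawn at 0, 2 and 4 h. Serum glucose was determined spectrophotometrically from enzymatically produced NADH₂ (Barthelma-Czok procedure). Results are the mean of four animals; a positive value means hyperglycemic, a negative value hypoglycemic.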

[2] = test system: Rattus norvegicus; test: Percentage change in blood glucose concentration in male Wistar rats after 2 hr post treatment at a dose of 100 mg/Kg po.; format: functional; how it was run: as §1
[3] = test system: Mus musculus; test: Analgesic activity was measured by phenylquinone writhing test in male Swiss albino mice at a dose of 0.004 mg/Kg, sc; format: functional
How it was run: (§2)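 Groups of five male Swiss albino mice (18-22 g). Test agent was suspended in physiological saline with Tween 80 by ultrasonic mixing and given sc. After 30 min, 0.03% phenyl-p-benzoquinone was given ip at 0.1 mL/10 g body weight. Total writhes were counted and compared with a vehicle-treated control group: % change = 100 − (treated writhes/control writhes × 100).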

[4] = test system: Rattus norvegicus; test: Percentage change in blood glucose concentration in male Wistar rats after 2 hr post treatment at a dose of 30 mg/Kg po; Hyperglycemic; format: functional; how it was run: as §1
[5] = test system: Mus musculus; test: Analgesic activity was measured by phenylquinone writhing test in male Swiss albino mice at a dose of 0.004 mg/Kg, sc.; format: functional; how it was run: as §2
[6] = test system: Rattus norvegicus; test: Percentage change in blood glucose concentration in male Wistar rats after 4 hr post treatment at a dose of 100 mg/Kg po; Hyperglycemic; format: functional; how it was run: as §1
[7] = test system: Rattus norvegicus; test: Percentage change in blood glucose concentration in male Wistar rats after 2 hr post treatment at a dose of 100 mg/Kg po; Hyperglycemic; format: functional; how it was run: as §1
[8] = test system: Rattus norvegicus; test: Percentage change in blood glucose concentration in male Wistar rats after 4 hr post treatment at a dose of 30 mg/Kg po; Hyperglycemic; format: functional; how it was run: as §1
[9] = test system: Rattus norvegicus; test: Percentage change in blood glucose concentration in male Wistar rats after 2 hr post treatment at a dose of 100 mg/Kg po; Hypoglycemic; format: functional; how it was run: as §1
[10] = test system: Rattus norvegicus; test: Percentage change in blood glucose concentration in male Wistar rats after 4 hr post treatment at a dose of 100 mg/Kg po; Hypoglycemic; format: functional; how it was run: as §1
[11] = test system: Rattus norvegicus; test: Antiinflammatory activity was measured by carrageenan-induced paw edema test in female Sprague-Dawley rats at dose of 12 mg/Kg sc after 5 hr
[12] = test system: Rattus norvegicus; test: Antiinflammatory activity was measured by carrageenan-induced paw edema test in female Sprague-Dawley rats at dose of 12 mg/Kg sc after 3h
[13] = test system: Mus musculus; test: Analgesic activity was measured by phenylquinone writhing test in male Swiss albino mice at a dose of 50 mg/Kg, sc.; format: functional; how it was run: as §2
[14] = test system: Mus musculus; test: Analgesic activity was measured by phenylquinone writhing test in male Swiss albino mice at a dose of 0.038 mg/Kg, sc.; conditions: read-out: Inhibition
[15] = test system: Mus musculus; test: Analgesic activity was measured by phenylquinone writhing test in male Swiss albino mice at a dose of 3.1 mg/Kg, sc.; conditions: read-out: Inhibition

**Q.** Which Change [1] does the source give for O=C(NN1CC=CCC1)c1cccc(C(F)(F)F)c1 here?
**A.** 102%

**Q.** What about the Change [2] of the same compound?
**A.** 114.8%

**Q.** What about the inhibition in vivo at 0.004 mg/kg [3] of the same compound?
**A.** 54.4%

**Q.** How did the Change [1] turn out when Cc1ccc(C(=O)NN2CC=CCC2)cc1 was run?
**A.** 41%

**Q.** What about the Change [2] of the same compound?
**A.** 73%

**Q.** And the inhibition in vivo at 0.004 mg/kg [3]?
**A.** 48%

**Q.** What does the source list for O=C(NN1CC=CCC1)c1ccccc1F?
**A.** Change [4]: 50%; Change [1]: 127%; Change [2]: 213%; inhibition in vivo at 0.004 mg/kg [3]: 64.8%

**Q.** What does the source list for O=C(NN1CC=CCC1)c1ccc([N+](=O)[O-])cc1?
**A.** inhibition in vivo at 0.004 mg/kg [5]: 51%; Change [6]: 140.6%; Change [7]: 92.6%

**Q.** Which results are given for Cc1ccc(C(=O)NN2CC=CCC2)cc1C?
**A.** Change [1]: 62.8%; Change [2]: 92.3%; inhibition in vivo at 0.004 mg/kg [3]: 60.8%

**Q.** Which results are given for COc1cccc(C(=O)NN2CC=CCC2)c1?
**A.** Change [1]: 72.8%; Change [2]: 113.3%; inhibition in vivo at 0.004 mg/kg [3]: 68.8%

**Q.** With O=C(NN1CC=CCC1)c1ccccc1 as the compound, how does the Change [1] read?
**A.** 50%

**Q.** And the Change [2]?
**A.** 78%

**Q.** And the inhibition in vivo at 0.004 mg/kg [3]?
**A.** 73.6%

**Q.** Cc1cccc(C(=O)NN2CC=CCC2)c1 was tested. Which Change [8] did it give?
**A.** 50%

**Q.** What about the Change [4] of the same compound?
**A.** 50%

**Q.** What about the Change [1] of the same compound?
**A.** 108.5%

**Q.** And the Change [2]?
**A.** 117.2%

**Q.** And the inhibition in vivo at 0.004 mg/kg [3]?
**A.** 56%

**Q.** With O=C(NN1CC=CCC1)c1cccc(F)c1 as the compound, how does the Change [1] read?
**A.** 137.8%

**Q.** What about the Change [2] of the same compound?
**A.** 167.3%

**Q.** What about the inhibition in vivo at 0.004 mg/kg [3] of the same compound?
**A.** 65.6%

**Q.** Which Change [1] does the source give for O=C(NN1CC=CCC1)c1ccccc1C(F)(F)F here?
**A.** 19.6%

**Q.** What about the Change [2] of the same compound?
**A.** 1.2%

**Q.** And the inhibition in vivo at 0.004 mg/kg [3]?
**A.** 64%

**Q.** Which results are given for O=C(NN1CC=CCC1)c1cc(Cl)cc(Cl)c1?
**A.** Change [1]: 18.5%; Change [2]: 3.8%; inhibition in vivo at 0.004 mg/kg [3]: 69.6%

**Q.** Which results are given for O=C(NN1CC=CCC1)c1ccc(Cl)c(Cl)c1?
**A.** Change [1]: 59%; Change [2]: 50%; inhibition in vivo at 0.004 mg/kg [3]: 48.8%

**Q.** How did the Change [9] turn out when CCCNC(=O)NS(=O)(=O)c1ccc(Cl)cc1 [CHLORPROPAMIDE] was run?
**A.** -42%

**Q.** What about the Change [10] of the same compound?
**A.** -38%

**Q.** For O=C(NN1CC=CCC1)c1ccc(C(F)(F)F)cc1, which Change [1] is on record?
**A.** 37.3%

**Q.** What about the Change [2] of the same compound?
**A.** 43.3%

**Q.** And the inhibition in vivo at 0.004 mg/kg [3]?
**A.** 46.4%

**Q.** COc1ccccc1C(=O)NN1CC=CCC1 was tested. Which Change [1] did it give?
**A.** 6.3%

**Q.** What about the Change [2] of the same compound?
**A.** 5.8%

**Q.** What about the inhibition in vivo at 0.004 mg/kg [3] of the same compound?
**A.** 69.6%

**Q.** Which results are given for COc1ccc2c(c1)c(CC(=O)O)c(C)n2C(=O)c1ccc(Cl)cc1 [INDOMETHACIN]?
**A.** inhibition in vivo at 12 mg/kg [11]: 83%; inhibition in vivo at 12 mg/kg [12]: 17%

**Q.** For O=C(NN1CC=CCC1)c1ccc(Cl)cc1Cl, which Change [1] is on record?
**A.** 1.3%

**Q.** And the Change [9]?
**A.** -6.5%

**Q.** What about the inhibition in vivo at 0.004 mg/kg [3] of the same compound?
**A.** 57.2%

**Q.** How did the Change [1] turn out when O=C(NN1CC=CCC1)c1ccc(Cl)cc1 was run?
**A.** 26%

**Q.** What about the Change [2] of the same compound?
**A.** 109%

**Q.** And the inhibition in vivo at 0.004 mg/kg [3]?
**A.** 61.6%

**Q.** With Cc1ccccc1C(=O)NN1CC=CCC1 as the compound, how does the Change [9] read?
**A.** -2.8%

**Q.** And the Change [10]?
**A.** -6.3%

**Q.** And the inhibition in vivo at 0.004 mg/kg [3]?
**A.** 72%

**Q.** Which Change [1] does the source give for COc1ccc(C(=O)NN2CC=CCC2)cc1 here?
**A.** 26%

**Q.** And the Change [2]?
**A.** 69%

**Q.** And the inhibition in vivo at 0.004 mg/kg [3]?
**A.** 57.6%

**Q.** For CC(=O)Oc1ccccc1C(=O)O [ASPIRIN], which inhibition in vivo at 50 mg/kg [13] is on record?
**A.** 50%

**Q.** What does the source list for O=C(NN1CC=CCC1)c1ccc(F)cc1?
**A.** Change [1]: 154%; Change [2]: 124%; inhibition in vivo at 0.004 mg/kg [3]: 55.2%

**Q.** What does the source list for CC(C)(C)c1ccc(C(=O)NN2CC=CCC2)cc1?
**A.** Change [1]: 4.7%; Change [2]: 1.8%; inhibition in vivo at 0.004 mg/kg [3]: 48.8%

**Q.** CN1CC[C@]23c4c5ccc(O)c4O[C@H]2[C@@H](O)C=C[C@H]3[C@H]1C5 was tested. Which inhibition in vivo at 0.038 mg/kg [14] did it give?
**A.** 50%

**Q.** And the inhibition in vivo at 3.1 mg/kg [15]?
**A.** 50%

**Q.** With CCC(=O)O[C@](Cc1ccccc1)(c1ccccc1)[C@H](C)CN(C)C [PROPOXYPHENE] as the compound, how does the inhibition in vivo at 0.004 mg/kg [3] read?
**A.** 50%

**Q.** For O=C(NN1CC=CCC1)c1ccccc1Cl, which Change [1] is on record?
**A.** 21.4%

**Q.** What about the Change [2] of the same compound?
**A.** 16.9%

**Q.** And the inhibition in vivo at 0.004 mg/kg [3]?
**A.** 52%
